According to ChEMBL document CHEMBL5370575, “Probing the Cytotoxic Signaling Induced by Eupenifeldin in Ovarian Cancer Models” (J Nat Prod, 2023):
Active and inactive are the calls of the source. No cut-off for these calls is given here.

Assays:
[1] = system: HeLa; test: Induction of autophagic flux in human HeLa cells harbouring mCherry-eGFP-LC3 assessed as increase in number of autolysosomes at 10 nM incubated for 24 hrs by Hoechst 33342 and DAPI staining based analysis; assay type: functional, cell-based
In short: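 HeLa stably expressing mCherry-eGFP-LC3, 384-well plates, treated 24 h, fixed 12 min in 4% formaldehyde, nuclei stained, imaged at 10× under FITC and Texas Red filters; autolysosomes/autophagosomes quantified by high-content analysis and normalised to DMSO; chloroquine as control. Three biological replicates in duplicate.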

[2] = system: OVCAR-3; test: Induction of apoptosis in human OVCAR-3 cells assessed as decrease in caspase-3/7 activity at 50 nM incubated for 48 hrs in presence of by ZVAD-FMK fluorescent reporter assay
[3] = system: OVCAR-8; test: Antitumor activity against human OVCAR-8 cells xenografted in immunodeficient NCr nu/nu mouse assessed as reduction in cell survival at 0.5 mg/kg, ip administrated once per day for 4 days measured on day 7 by MTT assay; assay type: functional, organism-based; conditions: time 7.0 day
In short: (§1)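 Female immunodeficient NCr nu/nu mice (6–8 weeks) carried intraperitoneal polyvinylidene fluoride hollow fibres holding OVCAR3 and OVCAR8 cells (day 0). Dosed ip once daily on days 3–6 in 2% DMSO/48% PEG300/50% H₂O diluted with H₂O. Fibres retrieved on day 7; cell viability by modified MTT assay. One-way ANOVA with Dunnett's test vs vehicle.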

[4] = system: OVCAR-8; test: Induction of apoptosis in human OVCAR-8 cells assessed as increase in caspase-3/7 activity at 50 nM incubated for 48 hrs by fluorescent reporter assay
[5] = system: OVCAR-5; test: Induction of autophagy in human OVCAR-5 cells assessed as reduction in cell viability at 25 nM incubated for 72 hrs in presence of bafilomycin by CellTiter-Blue Cell Viability assay; assay type: functional, cell-based
In short: (§2)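 5000 cells/well attached overnight, then treated 72 h with 25 nM alone or with bafilomycin A1 (5 nM; OVCAR8 also at 1 nM); bafilomycin alone as control. Viability by CellTiter-Blue fluorescence, normalised to vehicle. One-way ANOVA with Tukey's test.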

[6] = system: OVCAR-3; test: Induction of apoptosis in human OVCAR-3 cells assessed as increase in necrotic cells at 25 nM incubated for 48 hrs by Annexin V-FITC/propidium iodide staining based analysis; assay type: functional, cell-based
In short: (§3)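 OVCAR5/OVCAR8 seeded at 175 000 and OVCAR3 at 190 000 cells per 60 mm dish, attached overnight, treated 48 h (10, 25 or 50 nM). Media and cells collected, PBS-washed, stained with annexin V-FITC/propidium iodide and read on a cell counter with gating per kit. Three biological replicates, mean ± SEM, Dunnett's test.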

[7] = system: OVCAR-3; test: Induction of ferroptosis in human OVCAR-3 cells at 0.1 to 10 uM in the presence of ferrostatin-1 by CellTiterGlo assay; assay type: functional, cell-based; conditions: dose 0.1-10 µM
In short: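 OVCAR3 in 384-well plates (1000 cells/well), given 100 nM to 10 μM together with 2 μM ferrostatin-1, in triplicate; viability measured by CellTiter-Glo.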

[8] = system: OVCAR-3; test: Anti-ferroptotic activity against human OVCAR-3 cells assessed as decrease in lipid peroxidation at 50 nM incubated for 24 hrs in presence of ferrostatin-1 by C11-BODIPY staining based flow cytometric analysis; assay type: functional, cell-based
In short: (§4)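 Cells treated 24 h with 50 nM, with or without 2 μM ferrostatin-1; lipid peroxidation read as C11-BODIPY fluorescence in the green channel by flow cytometry.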

[9] = Toxicity in immunodeficient NCr nu/nu mouse xenografted with human OVCAR-8 cells assessed as change in body weight at 0.5 mg/kg, ip administrated once per day for 4 days measured measured on day 7 relative to control; assay type: organism-based; conditions: in vivo, 168 h, time 7 day
In short: (§5)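 Female immunodeficient NCr nu/nu mice, 6–8 weeks old, carried cells sealed in polyvinylidene fluoride hollow fibers implanted intraperitoneally on day 0. Dosing was i.p. once daily on days 3–6 in 2% DMSO:48% PEG300:50% H2O, diluted with H2O. Body weight was followed over the study, and fibers were retrieved on day 7.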

[10] = system: OVCAR-8; test: Cytotoxicity against human OVCAR-8 cells assessed as reduction in colony formation at 10 nM incubated for 8 hrs measured after 15 days by crystal violet staining based analysis; assay type: functional, cell-based; conditions: time 368.0 hrs
In short: (§6)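 Seeded at 200 cells per dish, attached overnight, exposed 8 h to 10 nM (DMSO vehicle 0.1%), then grown 15 days in untreated growth medium. Colonies fixed with 4% paraformaldehyde, stained with 0.05% crystal violet, counted and normalised to vehicle. Mean ± SEM, three biological replicates, one-way ANOVA with Dunnett's test.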

[11] = system: HeLa; test: Induction of autophagy in human HeLa cells harboring eGFP-LC3 assessed as increase in LC3 puncta accumulation at 250 nM incubated for 4 hrs by Hoechst 33342 and DAPI staining based analysis; assay type: functional, cell-based
In short: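 HeLa stably expressing eGFP-LC3, 384-well plates, treated 4 h with serial dilutions starting at 250 nM, fixed in 4% formaldehyde, nuclei counterstained, imaged at 10× (FITC); LC3 puncta quantified by image analysis, normalised to DMSO, dose–response fitted.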

[12] = system: OVCAR-3 (Homo sapiens); test: Anti-ferroptotic activity against human OVCAR-3 cells assessed as decrease in lipid peroxidation at 50 nM incubated for 24 hrs in presence of ferrostatin-1 by C11-BODIPY staining based flow cytometric analysis
[13] = system: OVCAR-3; test: Induction of apoptosis in human OVCAR-3 cells assessed as increase in caspase-3/7 activity at 50 nM incubated for 48 hrs by fluorescent reporter assay
[14] = system: OVCAR-3; test: Induction of autophagy in human OVCAR-3 cells assessed as reduction in cell viability at 25 nM incubated for 72 hrs in presence of bafilomycin by CellTiter-Blue Cell Viability assay; assay type: functional, cell-based; in short: as §2
[15] = system: OVCAR-8; test: Induction of apoptosis in human OVCAR-8 cells assessed as increase in apoptotic cells at 25 nM incubated for 48 hrs by Annexin V-FITC/propidium iodide staining based analysis; assay type: functional, cell-based; in short: as §3
[16] = system: OVCAR-5; test: Cytotoxicity against human OVCAR-5 cells assessed as inhibition of cell growth for 72 hrs by CellTiter-Blue cell viability assay; assay type: functional, cell-based; conditions: OVCAR-5, 72 h
In short: (§7)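 5000 cells seeded in triplicate, attached overnight, then exposed for 72 h to serial concentrations in DMSO vehicle (0.05%). Viability was read by fluorometric CellTiter-Blue. IC50 in nM comes from dose–response curves relative to DMSO control. Media: OVCAR3 in RPMI1640, OVCAR5/OVCAR8 in DMEM, hFT33 in DMEM-Ham's F12 50/50, all with 10% FBS. Data are mean ± SEM, three biological replicates.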

[17] = system: OVCAR-8; test: Induction of apoptosis in human OVCAR-8 cells assessed as increase in necrotic cells at 25 nM incubated for 48 hrs by Annexin V-FITC/propidium iodide staining based analysis; assay type: functional, cell-based; in short: as §3
[18] = system: OVCAR-3; test: Cytotoxicity against human OVCAR-3 cells assessed as reduction in colony formation at 10 nM incubated for 8 hrs measured after 15 days by crystal violet staining based analysis; assay type: functional, cell-based; conditions: time 368.0 hrs; in short: as §6
[19] = system: OVCAR-3; test: Induction of apoptosis in human OVCAR-3 cells assessed as increase in apoptotic cells at 25 nM incubated for 48 hrs by Annexin V-FITC/propidium iodide staining based analysis; assay type: functional, cell-based; in short: as §3
[20] = system: OVCAR-5; test: Induction of apoptosis in human OVCAR-5 cells at 25 nM incubated for 48 hrs by Annexin V-FITC/propidium iodide staining based analysis; assay type: functional, cell-based; in short: as §3
[21] = system: OVCAR-3; test: Cytotoxicity against human OVCAR-3 cells assessed as inhibition of cell growth for 72 hrs by CellTiter-Blue cell viability assay; assay type: functional, cell-based; conditions: OVCAR-3, 72 h; in short: as §7
[22] = Cytotoxicity against human FT33 cells assessed as inhibition of cell growth for 72 hrs by CellTiter-Blue cell viability assay; assay type: toxicity, cell-based; in short: as §7
[23] = system: OVCAR-5; test: Induction of apoptosis in human OVCAR-5 cells assessed as increase in caspase-3/7 activity at 50 nM incubated for 48 hrs by fluorescent reporter assay
[24] = system: OVCAR-5; test: Inhibition of cell migration in human OVCAR-5 cells assessed as decrease in wound closure at 10 to 25 nM incubated for 48 hrs by wound healing assay; assay type: functional, cell-based; conditions: dose 10-25 nM
In short: (§8)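 Confluent monolayers scratched once, washed with PBS, then treated with 10 or 25 nM (paclitaxel 10 nM control) for 48 h. Scratch area imaged at 4× at 0 and 48 h, measured and normalised to vehicle. One-way ANOVA with Dunnett's test.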

[25] = system: OVCAR-8; test: Induction of autophagy in human OVCAR-8 cells assessed as reduction in cell viability at 25 nM incubated for 72 hrs in the presence of 1 nM bafilomycin by CellTiter-Blue Cell Viability assay; assay type: functional, cell-based; in short: as §2
[26] = system: OVCAR-8; test: Inhibition of cell migration in human OVCAR-8 cells assessed as decrease in wound closure at 10 to 25 nM incubated for 48 hrs by wound healing assay; assay type: functional, cell-based; conditions: dose 10-25 nM; in short: as §8
[27] = system: OVCAR-3; test: Antitumor activity against human OVCAR-3 cells xenografted in immunodeficient NCr nu/nu mouse assessed as reduction in cell survival at 0.5 mg/kg, ip administrated once per day for 4 days measured on day 7 by MTT assay; assay type: functional, organism-based; conditions: time 7.0 day; in short: as §1
[28] = system: OVCAR-8; test: Induction of apoptosis in human OVCAR-8 cells assessed as decrease in caspase-3/7 activity at 50 nM incubated for 48 hrs in presence of by ZVAD-FMK fluorescent reporter assay
[29] = Toxicity in immunodeficient NCr nu/nu mouse xenografted with human OVCAR-3 cells assessed as change in body weight at 0.5 mg/kg, ip administrated once per day for 4 days measured measured on day 7 relative to control; assay type: organism-based; conditions: in vivo, 168 h, time 7 day; in short: as §5
[30] = system: OVCAR-3; test: Induction of apoptosis in human OVCAR-3 cells assessed as increase in cleaved PARP expression level at >=10 nM incubated for 72 hrs by Western blotting analysis
[31] = system: OVCAR-5; test: Induction of apoptosis in human OVCAR-5 cells assessed as decrease in caspase-3/7 activity at 50 nM incubated for 48 hrs in presence of by ZVAD-FMK fluorescent reporter assay
[32] = system: OVCAR-3 (Homo sapiens); test: Anti-ferroptotic activity against human OVCAR-3 cells assessed as decrease in lipid peroxidation at 50 nM incubated for 24 hrs by C11-BODIPY staining based flow cytometric analysis
[33] = system: OVCAR-5; test: Cytotoxicity against human OVCAR-5 cells assessed as reduction in colony formation at 10 nM incubated for 8 hrs measured after 15 days by crystal violet staining based analysis; assay type: functional, cell-based; conditions: time 368.0 hrs; in short: as §6
[34] = system: OVCAR-8; test: Cytotoxicity against human OVCAR-8 cells assessed as inhibition of cell growth for 72 hrs by CellTiter-Blue cell viability assay; assay type: functional, cell-based; conditions: OVCAR-8, 72 h; in short: as §7
[35] = system: OVCAR-3; test: Anti-ferroptotic activity against human OVCAR-3 cells assessed as decrease in lipid peroxidation at 50 nM incubated for 24 hrs by C11-BODIPY staining based flow cytometric analysis; assay type: functional, cell-based; in short: as §4

For Cc1cc(=O)c(O)cc2c1C[C@H]1CC(C)(C)/C=C/C[C@]3(C)Oc4cc(O)c(=O)cc(C)c4C[C@H]3C[C@H](O)[C@@]1(C)O2, the Activity [1] was “Active”, the Activity [2] was “Active” and the Activity [3] was “inactive”. The Activity [4] was “Active”, the Activity [5] was “inactive” and the Activity [6] was “Active”. The Activity [7] was “Active”, the Activity [8] was “Active” and the Activity [9] was greater than 12%. For the same compound, the Activity [10] was “Active”, the Activity [11] was “Active” and the Activity [12] was “Active”. The Activity [13] was “Active”, the Activity [14] was “inactive” and the Activity [15] was “Active”. The IC50 [16] was 11 nM, the Activity [17] was “Active” and the Activity [18] was “Active”. The Activity [19] was “Active”, the Activity [20] was “inactive” and the IC50 [21] was 9.7 nM. For the same compound, the IC50 at 72 h [22] was 170 nM, the Activity [23] was “Active” and the inhibition [24] was “Active”. For the same compound, the Activity [25] was “inactive”, the inhibition [26] was “Active” and the Activity [27] was “Active”. The Activity [28] was “Active”, the Activity [29] was “<= 12%” and the Activity [30] was “Active”. The Activity [31] was “Active”, the Activity [32] was “Active” and the Activity [33] was “Active”. The IC50 [34] was 12 nM and the Activity [35] was “Active”.
